Measured values taken from the M2OR odorant receptor database.

Assays:
Settings in all cases: stereoisomer not certain
OR4A15 (Homo sapiens) = OR4A15 (Homo sapiens) (UniProt Q8NGL6)
Outline: (§1)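 Assay methods differ from source to source, frequently being transient luciferase assays in mammalian cell lines. For each receptor–molecule pair, the label responsive (active) applies when the original authors judged the measured signal statistically different from baseline, and non-responsive (inactive) applies otherwise.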

OR4A16 (Homo sapiens) = biological target: T1, OR4A16 (Homo sapiens) (UniProt Q8NH70)
T1 sequence (whole entry): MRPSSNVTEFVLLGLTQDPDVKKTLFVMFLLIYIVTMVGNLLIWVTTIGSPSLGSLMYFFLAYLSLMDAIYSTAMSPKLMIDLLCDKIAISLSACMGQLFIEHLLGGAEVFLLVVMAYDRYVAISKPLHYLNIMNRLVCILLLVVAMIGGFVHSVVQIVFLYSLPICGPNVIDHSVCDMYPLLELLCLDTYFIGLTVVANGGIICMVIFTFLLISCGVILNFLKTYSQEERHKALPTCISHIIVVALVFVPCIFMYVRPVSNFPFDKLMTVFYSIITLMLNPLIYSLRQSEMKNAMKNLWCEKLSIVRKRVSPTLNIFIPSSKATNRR
Outline: as §1

OR4A47 (Homo sapiens) = biological target: T2, OR4A47 (Homo sapiens) (UniProt Q6IF82)
T2 sequence (whole entry): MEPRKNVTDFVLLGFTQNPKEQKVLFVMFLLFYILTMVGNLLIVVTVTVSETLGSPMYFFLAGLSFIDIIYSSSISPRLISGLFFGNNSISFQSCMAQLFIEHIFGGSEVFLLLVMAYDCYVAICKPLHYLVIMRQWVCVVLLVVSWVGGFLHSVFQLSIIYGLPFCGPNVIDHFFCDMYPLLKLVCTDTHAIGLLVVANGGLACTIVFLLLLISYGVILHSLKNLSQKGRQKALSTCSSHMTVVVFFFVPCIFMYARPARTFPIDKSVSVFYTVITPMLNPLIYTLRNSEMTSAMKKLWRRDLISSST
Outline: as §1

OR4A5 (Homo sapiens) = biological target: T3, OR4A5 (Homo sapiens) (UniProt Q8NH83)
T3 sequence (whole entry): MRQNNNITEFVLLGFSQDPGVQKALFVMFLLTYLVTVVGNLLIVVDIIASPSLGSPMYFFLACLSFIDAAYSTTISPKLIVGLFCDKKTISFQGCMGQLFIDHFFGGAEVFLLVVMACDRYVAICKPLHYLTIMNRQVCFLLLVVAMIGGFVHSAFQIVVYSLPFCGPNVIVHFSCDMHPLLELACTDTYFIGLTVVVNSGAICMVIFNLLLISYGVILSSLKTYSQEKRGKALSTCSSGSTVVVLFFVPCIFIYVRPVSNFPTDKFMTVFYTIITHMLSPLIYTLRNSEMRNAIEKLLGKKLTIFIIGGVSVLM
Outline: as §1

OR4A8 (Homo sapiens) = OR4A8 (Homo sapiens) (UniProt P0C604)
Outline: as §1

OR4B1 (Homo sapiens) = biological target: T4, OR4B1 (Homo sapiens) (UniProt Q8NGF8)
T4 sequence (whole entry): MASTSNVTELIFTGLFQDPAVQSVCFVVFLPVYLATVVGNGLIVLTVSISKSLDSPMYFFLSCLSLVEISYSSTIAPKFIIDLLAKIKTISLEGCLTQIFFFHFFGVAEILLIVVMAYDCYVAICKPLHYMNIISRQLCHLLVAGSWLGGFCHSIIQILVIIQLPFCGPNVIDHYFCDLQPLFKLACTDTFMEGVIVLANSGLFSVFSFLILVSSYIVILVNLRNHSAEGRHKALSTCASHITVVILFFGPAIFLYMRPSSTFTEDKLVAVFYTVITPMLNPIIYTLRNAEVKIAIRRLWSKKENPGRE
Outline: as §1

OR4C11 (Homo sapiens) = biological target: T5, OR4C11 (Homo sapiens) (UniProt Q6IEV9)
T5 sequence (whole entry): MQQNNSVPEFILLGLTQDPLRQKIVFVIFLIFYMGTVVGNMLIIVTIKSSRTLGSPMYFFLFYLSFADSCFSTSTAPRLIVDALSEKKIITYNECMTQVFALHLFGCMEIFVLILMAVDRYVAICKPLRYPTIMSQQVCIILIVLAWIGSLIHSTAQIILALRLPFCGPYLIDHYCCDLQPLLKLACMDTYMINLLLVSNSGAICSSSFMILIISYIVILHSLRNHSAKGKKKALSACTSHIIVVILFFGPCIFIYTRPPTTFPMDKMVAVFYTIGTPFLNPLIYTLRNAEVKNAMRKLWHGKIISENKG
Outline: as §1

OR4C12 (Homo sapiens) = OR4C12 (Homo sapiens) (UniProt Q96R67)
Outline: as §1

OR3A3 T48I L132F = tested on: T6, OR3A3 T48I L132F
T6 sequence (whole entry): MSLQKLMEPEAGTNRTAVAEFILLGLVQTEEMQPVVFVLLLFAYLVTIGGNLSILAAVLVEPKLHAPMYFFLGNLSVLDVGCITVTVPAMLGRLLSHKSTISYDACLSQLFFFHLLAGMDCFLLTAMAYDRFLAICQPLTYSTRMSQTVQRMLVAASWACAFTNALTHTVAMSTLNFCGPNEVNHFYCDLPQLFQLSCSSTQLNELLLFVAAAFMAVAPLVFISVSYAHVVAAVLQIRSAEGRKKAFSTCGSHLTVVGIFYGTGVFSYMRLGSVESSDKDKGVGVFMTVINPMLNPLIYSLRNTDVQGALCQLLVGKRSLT
Outline: as §1

OR3A4P (Homo sapiens) = biological target: T7, OR3A4P (Homo sapiens) (UniProt P47883)
T7 sequence (whole entry): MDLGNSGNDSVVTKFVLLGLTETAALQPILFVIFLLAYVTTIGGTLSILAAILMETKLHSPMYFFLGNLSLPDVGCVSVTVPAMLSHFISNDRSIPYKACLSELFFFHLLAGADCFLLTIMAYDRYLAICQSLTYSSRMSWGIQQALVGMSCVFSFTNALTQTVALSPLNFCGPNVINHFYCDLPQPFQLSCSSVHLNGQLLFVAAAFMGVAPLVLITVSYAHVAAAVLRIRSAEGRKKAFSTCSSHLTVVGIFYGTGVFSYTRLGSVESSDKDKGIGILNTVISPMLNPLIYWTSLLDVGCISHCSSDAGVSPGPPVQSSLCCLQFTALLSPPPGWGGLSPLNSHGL
Outline: as §1

Chain of OR4C12 (Homo sapiens) (Q96R67 whole entry): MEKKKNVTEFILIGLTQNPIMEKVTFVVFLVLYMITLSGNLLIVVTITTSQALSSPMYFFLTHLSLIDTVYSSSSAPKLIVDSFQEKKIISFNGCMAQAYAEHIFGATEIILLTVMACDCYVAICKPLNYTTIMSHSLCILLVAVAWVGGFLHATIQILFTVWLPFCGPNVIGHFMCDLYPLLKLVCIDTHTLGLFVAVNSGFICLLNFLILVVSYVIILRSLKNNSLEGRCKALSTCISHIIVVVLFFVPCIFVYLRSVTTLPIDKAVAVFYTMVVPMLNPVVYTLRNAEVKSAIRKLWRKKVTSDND
Chain of OR4A15 (Homo sapiens) (Q8NGL6 whole entry): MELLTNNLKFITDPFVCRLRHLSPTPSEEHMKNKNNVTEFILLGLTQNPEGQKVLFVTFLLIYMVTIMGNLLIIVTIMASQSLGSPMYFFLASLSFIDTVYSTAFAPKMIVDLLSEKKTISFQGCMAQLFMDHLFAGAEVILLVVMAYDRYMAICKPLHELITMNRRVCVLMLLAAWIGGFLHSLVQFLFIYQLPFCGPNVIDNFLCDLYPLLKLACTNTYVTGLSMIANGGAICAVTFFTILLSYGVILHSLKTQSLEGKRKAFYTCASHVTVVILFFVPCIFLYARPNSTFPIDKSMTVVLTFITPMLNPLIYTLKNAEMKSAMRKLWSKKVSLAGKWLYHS
Chain of OR4A8 (Homo sapiens) (P0C604 whole entry): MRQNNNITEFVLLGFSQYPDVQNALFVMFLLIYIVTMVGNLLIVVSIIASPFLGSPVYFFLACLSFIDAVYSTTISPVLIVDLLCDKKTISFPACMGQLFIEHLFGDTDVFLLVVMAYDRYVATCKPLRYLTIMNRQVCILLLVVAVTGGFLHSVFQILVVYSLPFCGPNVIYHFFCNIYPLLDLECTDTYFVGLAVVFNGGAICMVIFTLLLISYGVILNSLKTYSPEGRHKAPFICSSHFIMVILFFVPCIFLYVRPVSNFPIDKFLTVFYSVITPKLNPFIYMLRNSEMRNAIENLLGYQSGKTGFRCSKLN

Row | Structure (SMILES) | odorant receptor agonist call (OR4A15 (Homo sapiens)) | odorant receptor agonist call (OR4A16 (Homo sapiens)) | odorant receptor agonist call (OR4A47 (Homo sapiens)) | odorant receptor agonist call (OR4A5 (Homo sapiens)) | odorant receptor agonist call (OR4A8 (Homo sapiens)) | odorant receptor agonist call (OR4B1 (Homo sapiens)) | odorant receptor agonist call (OR4C11 (Homo sapiens)) | odorant receptor agonist call (OR4C12 (Homo sapiens)) | odorant receptor agonist call (OR3A3 T48I L132F) | odorant receptor agonist call (OR3A4P (Homo sapiens))
1 | CC(=O)c1c(C)c([N+](=O)[O-])c(C(C)(C)C)c([N+](=O)[O-])c1C | inactive | inactive | inactive | inactive | inactive | inactive | inactive | inactive | – | –
2 | CC1CCCCCCCCCCCCC(=O)C1 (stereo not given) | inactive | inactive | inactive | inactive | inactive | inactive | inactive | inactive | – | –
3 | CCC1OC(=O)C(O)=C1C (stereo not given) | inactive | inactive | inactive | inactive | – | inactive | inactive | inactive | inactive | –
4 | CCCCCC(S)C(C)CO (stereo not given) | inactive | active | inactive | inactive | – | inactive | inactive | inactive | – | inactive
5 | Cc1cnc(C)c(C)n1 | inactive | inactive | inactive | inactive | – | inactive | inactive | inactive | inactive | –
6 | CCCCC(S)C(C)CO (stereo not given) | inactive | inactive | inactive | inactive | – | inactive | inactive | inactive | – | inactive
7 | CC1=C(O)C(=O)OC1C (stereo not given) | inactive | inactive | inactive | inactive | – | inactive | inactive | inactive | inactive | –
8 | CC1=NC(C)C(C)S1 (stereo not given) | inactive | inactive | inactive | inactive | – | inactive | inactive | inactive | inactive | –
9 | CC1=C(O)C(=O)C(C)O1 (stereo not given) | inactive | inactive | inactive | inactive | – | inactive | inactive | inactive | inactive | –
10 | CCCC(S)CCOC(C)=O (stereo not given) | inactive | inactive | inactive | inactive | – | inactive | inactive | inactive | inactive | –
11 | CCC1OC(C)=C(O)C1=O (stereo not given) | inactive | inactive | inactive | inactive | – | inactive | inactive | inactive | inactive | –
12 | CC(CO)CS (stereo not given) | inactive | inactive | inactive | inactive | – | inactive | inactive | inactive | – | inactive
13 | CCCCCC(=O)C(C)C(C)=O (stereo not given) | inactive | inactive | inactive | inactive | – | inactive | inactive | inactive | – | inactive
14 | CCC(S)C(C)CO (stereo not given) | inactive | inactive | inactive | inactive | – | inactive | inactive | inactive | – | inactive
15 | CCCCCCC=CCCC=O | inactive | inactive | inactive | inactive | – | inactive | inactive | inactive | inactive | –
